In PMC9289877 (Journal of Medicinal Chemistry, 2022):
*1 amine or outer side, *2 acyl side, *3 side chain or, on linkers, in order; H or OH if unused. Where a SMILES comes first, the peptide text is derived from it. The star is where a group is joined. X4 = CC(ON(C(C)(C)C)C(C)(C)C)c1ccc(O*)cc1; Suc = O=C(CCC(=O)[*:2])[*:1]

Key:
[1] = test system: U87 human glioblastoma cell line; experiment: PrestoBlue viability test on U87 cells with or without HNE; format: cell-based; details: 48 h
In short: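 U87 cells were seeded and cultured for 48 h, then switched to serum-free DMEM. Test compound (0–400 μM) and HNE 0.68 μM were added; where used, eglin C 10 μM was added before HNE. After 1 h, 10% serum was added and incubation continued for 24, 48 or 72 h. PrestoBlue reagent (1/10 volume) was added for 30 min at 37 °C, and fluorescence was read at ex 560/em 590 nm.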

[2] = test system: caspase 3/7 activation in U87 cells; experiment: Caspase-Glo 3/7 assay in U87 cells; format: cell-based, human; details: doxorubicin 2 μM
In short: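 U87 human glioblastoma cells were grown in DMEM with 10% FBS at 37 °C and 5% CO2, then seeded and cultured for 48 h before treatment. Doxorubicin 2 μM served as the apoptosis control, and signals were followed over time up to 48 h. For Caspase-Glo 3/7, plate and reagent were equilibrated to room temperature, then reagent was added to the wells. After 15 min at room temperature, luminescence was read.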

U87 cells = experiment: RealTime-Glo Annexin V Apoptosis and Necrosis Assay in U87 cells; format: cell-based, human; details: doxorubicin 2 μM
In short: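 U87 cells were kept in DMEM with 10% FBS at 37 °C and 5% CO2, seeded for 48 h, then exposed to doxorubicin 2 μM as the apoptosis control and followed up to 48 h. RealTime-Glo detection reagent was added to the live-cell medium. Annexin V binding was read by luminescence. Necrosis was read as fluorescence of a cell-impermeant DNA dye (ex 485/em 530 nm) after 60 min at 37 °C.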

For CC(NC(=O)CCC(=O)O)C(=O)NC(C)C(=O)N1CCCC1C(=O)NC(C(=O)Oc1ccc(C(C)ON(C(C)(C)C)C(C)(C)C)cc1)C(C)C (stereo not drawn) [suc-AAPV-phenol-DBNO, Acid 4-((1-((1-(2-((1-(4-(1-((di-tert-butylamino)oxy)ethyl)phenoxy)-3-methyl-1-oxobutan-2-yl)carbamoyl)pyrrolidin-1-yl)-1-oxopropan-2-yl)amino)-1-oxopropan-2-yl)amino)-4-oxobutanoic Acid] (Suc-AAPV-X4; configuration not given here), the “effect on viability in the presence of HNE” value ([1]; U87 cells, prodrug 0–400 μM, HNE 0.68 μM) was “does not have any measurable effect”.

In the case of COc1cccc2c1C(=O)c1c(O)c3c(c(O)c1C2=O)C[C@@](O)(C(=O)CO)C[C@@H]3O[C@H]1C[C@H](N)[C@H](O)[C@H](C)O1 [doxorubicin], the “U87 population still viable” value ([1]; doxorubicin 2 μM) is reported as 50%, the “caspase activity (positive control)” value [2] is reported as “increases between 24 and 48 h” and the “DNA+ labeling (positive control)” value (U87 cells) is reported as “increases regularly until 48 h”. The “annexin V labeling (positive control)” value (U87 cells; timing similar to caspase (24 to 48 h)) was “highly AV+”.

B1: eglin C: a potent HNE inhibitor (CIBA-GEIGY) (protein, UniProt P01051 1-70, looked up)
Eglin C: TEFGSELKSFPEVVGKTVDQAREYFTLHYPQYDVYFLPEGSPVTLDLRYNRVRVFYNPGTNVVNHVPHVG
With B1 the “rescue of U87 cells from prodrug + HNE cytotoxicity by elastase inhibitor” value ([1]; eglin C 10 μM added just before HNE 0.68 μM, four prodrugs) was “rescues the cells”.
